Measurements as given in ChEMBL document CHEMBL3243952, “Antagonists of vitamin B6. Simultaneous and stepwise modification of the 2 and 4 positions” (J Med Chem, 1977).
Calls of active or inactive are those of the source. The rule behind the calls is not given here.

Tests used:
TA3 [1] = assay: Growth inhibition of mouse TA3 cells at 10^-4 M after 3 days incubation in presence of 10^-7 M pyridoxal; format: functional
Pyridoxal kinase = target: T1, Pyridoxal kinase (Homo sapiens, UniProt O00764); assay: Noncompetitive inhibition of pyridoxal phosphokinase (unknown origin) using ATP-gamma-[32P]
T1 sequence (O00764 whole entry): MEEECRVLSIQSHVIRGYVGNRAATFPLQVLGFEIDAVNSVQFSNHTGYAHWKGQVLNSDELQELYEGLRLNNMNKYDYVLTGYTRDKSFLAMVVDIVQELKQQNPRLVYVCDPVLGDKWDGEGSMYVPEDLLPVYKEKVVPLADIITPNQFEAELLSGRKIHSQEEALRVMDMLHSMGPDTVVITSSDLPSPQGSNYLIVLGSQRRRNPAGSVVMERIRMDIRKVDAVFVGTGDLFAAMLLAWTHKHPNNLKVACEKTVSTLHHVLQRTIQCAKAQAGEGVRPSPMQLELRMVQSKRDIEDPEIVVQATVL

TA3 [2] = assay: Growth inhibition of mouse TA3 cells after 3 days incubation in presence of 10^-5 M pyridoxal; format: functional
Procedure, shortened: (§1)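 Mouse mammary adenocarcinoma TA3 cells were grown in stationary upright tubes with 10% horse serum and pyridoxal at 10⁻⁷ M (minimal growth) or 10⁻⁵ M. The inoculum was 50 000 cells, with compound added in an equal volume of medium. Cells were incubated for 3 days, and growth was read by protein assay. Five tubes were used per concentration, with repeats for active compounds. The 50% inhibitory concentration was derived.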

TA3 [3] = assay: Growth inhibition of mouse TA3 cells after 3 days incubation in presence of 10^-7 M pyridoxal; format: functional; details: for IC50: Mus musculus, TA3, 72 h, read-out: ID50 (the source's name); procedure, shortened: as §1

| Structure (SMILES) | ID50 (TA3 [2]) | IC50 (TA3 [3]) | inhibition (TA3 [2]) | other results |
| --- | --- | --- | --- | --- |
| C=Cc1ncc(COP(=O)(O)O)c(C=C)c1O |  |  |  | inhibition (TA3 [1]): inactive |
| Cc1c(CO)cnc(/C=N/O)c1O |  |  |  | inhibition (INH) (TA3 [1]): 40% |
| C=Cc1ncc(CO)c(C)c1O.Cl | 3.2 ×10⁻⁵ M | 3 µM |  | Ki (Pyridoxal kinase): 68.1 µM |
| Cc1c(CO)cnc(C=O)c1O | 1.6 ×10⁻⁴ M |  |  | ID50 (TA3 [3]): 6 ×10⁻⁵ M |
| Cc1ncc(CO)c(C)c1O |  |  | inactive | ID50 (TA3 [3]): 6.8 ×10⁻⁸ M |
| C=Cc1ncc(CO)c(CO)c1O |  | 9.4 µM | Active |  |
| C=Cc1ncc(CO)c(C=C)c1O.Cl | 3.2 ×10⁻⁵ M | 6.8 µM |  |  |
| C=Cc1ncc(COP(=O)(O)O)c(C)c1O | 1.8 ×10⁻⁴ M |  |  | ID50 (TA3 [3]): 3.8 ×10⁻⁵ M |
| C=Cc1c(CO)cnc(CO)c1O |  |  |  | inhibition (TA3 [1]): inactive |
| C=Cc1c(CO)cnc(C)c1O |  | 0.0025 µM | inactive |  |
| Cc1c(CO)cnc(/C=N/NC(N)=S)c1O |  | 2.7 µM | Active |  |
| Cc1c(CO)cnc(CO)c1O |  |  |  | inhibition (TA3 [1]): inactive |
